TDP2 absorb – human TDP2 enzyme inhibitors, primary screen, biochemical, epi absorbance, recombinant enzyme | Tyrosyl-DNA phosphodiesterase 2 (Homo sapiens), O95551 | T5PNP hydrolysis, p-nitrophenol absorbance 415 nm | inhibition, % at 12.8 µM | 0.34% of 370,000 active | AID 720702, 2013;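 active = inhibition above the mean of all tested compounds plus 3 SD, set per campaign, cut at about 25% in these data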
Target sequence (O95551 whole entry, looked up): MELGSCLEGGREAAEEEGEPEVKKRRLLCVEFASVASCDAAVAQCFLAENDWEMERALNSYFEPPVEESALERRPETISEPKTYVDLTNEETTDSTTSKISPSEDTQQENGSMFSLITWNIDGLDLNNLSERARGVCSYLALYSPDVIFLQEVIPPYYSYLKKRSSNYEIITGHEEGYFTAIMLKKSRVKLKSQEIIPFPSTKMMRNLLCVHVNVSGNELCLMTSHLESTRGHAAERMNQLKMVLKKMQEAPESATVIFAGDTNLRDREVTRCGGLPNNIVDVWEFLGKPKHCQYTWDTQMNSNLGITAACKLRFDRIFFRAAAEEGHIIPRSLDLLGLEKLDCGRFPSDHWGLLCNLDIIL
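test system = human TDP2 enzyme | input = TDP2 enzyme at 120 nM final | medium = 50 mM Tris-HCl pH 7.5 with Mg2+, KCl, DTT, BSA | also added = T5PNP substrate, 5 mM | times = 2 h at 37 °C | technique = epi absorbance | benchmarks = high control without enzyme, low control DMSO plus TDP2 | replication = each compound tested once, singlicate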
GSTO1 counter – inhibitors of recombinant GSTO1, primary screen, counter-screen for RBBP9 inhibitor project, biochemical, fluorescence polarization. Glutathione S-transferase omega-1 (Homo sapiens), P78417. activity-based probe fluorescence polarization. inhibition, % at 5.96 µM. 1.1% of 300,000 active. AID 1974, 2009;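 active = inhibition above the campaign mean inhibition plus 3 SD, cut at about 35% in these data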
Apaf1 inhib – inhibitors of human Apaf-1 apoptosome, primary screen, biochemical, DEVD-Rh110 fluorescence, uHTS | reconstituted apoptosome caspase-3 activity | inhibition, % at 20 µM | 0.71% of 330,000 active; active = inhibition of at least 40% at 20 µM
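Material: reconstituted apoptosome with Apaf-1, cytochrome c, caspase-9, procaspase-3, dATP; medium: pH 7.5 Hepes buffer with CHAPS, BSA, DTT; also added: cytochrome c and DEVD-Rh110 substrate; timing: 30 min plus 50 min, RT; signal: Rh110 fluorescence intensity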
PP1 counter – PP1-alpha phosphatase inhibitors, primary screen, counter-screen for PP5 inhibitor project, biochemical, fluorescence, OMFP substrate, single point; Serine/threonine-protein phosphatase PP1-alpha catalytic subunit (Homo sapiens), P62136; purified PP1alpha; inhibition, % at 6.7 µM; 0.9% of 320,000 active;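 active = inhibition above the mean inhibition of all tested compounds plus 3 SD, computed separately for each screening campaign, cut at about 15% in these data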
Target sequence (P62136 whole entry, looked up): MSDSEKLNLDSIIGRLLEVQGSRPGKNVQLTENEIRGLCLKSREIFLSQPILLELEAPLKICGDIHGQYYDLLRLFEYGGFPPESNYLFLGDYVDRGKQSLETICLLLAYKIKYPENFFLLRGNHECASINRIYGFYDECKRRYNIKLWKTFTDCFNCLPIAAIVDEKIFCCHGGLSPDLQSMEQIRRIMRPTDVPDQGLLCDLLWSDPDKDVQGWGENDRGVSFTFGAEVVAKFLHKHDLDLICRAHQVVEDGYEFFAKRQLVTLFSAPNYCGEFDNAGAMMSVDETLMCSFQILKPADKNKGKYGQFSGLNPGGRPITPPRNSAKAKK
PP5 primary – PP5 phosphatase inhibitors, primary screen, biochemical, fluorescence | purified PP5c, OMFP substrate fluorescence | 0.18% of 320,000 active | inhibition, % at 6.7 µM;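 active = inhibition above the campaign's mean inhibition across all tested compounds plus 3 SD, cut at about 9.5% in these data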
GSTO1 inh conf – GSTO1 inhibitor hit confirmation, counter-screen for RBBP9 inhibitor project, biochemical, fluorescence polarization, triplicate | recombinant GSTO1, probe fluorescence polarization | inhibition, % at 5.96 µM | shares compounds with GSTO1 counter | AID 2176, 2009 | 54% of 2,400 active;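 active = inhibition above the primary screen's cutoff, its mean inhibition plus 3 SD, cut at about 35% in these data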;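 also: loss of polarization as inhibitors block binding of rhodamine sulfonate ester activity probe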
GSTO1 recomb ABPP – inhibitors of purified human GSTO1, late-stage follow-up, biochemical, gel ABPP, SE-Rh probe, percent inhibition; 30% of 130 active; AID 463110, 2010; recombinant GSTO1, gel ABPP SE-Rh probe fluorescence; shares compounds with GSTO1 counter; inhibition, % at 1 µM;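 active = inhibition of the enzyme GSTO1 above about 75%, limit read from the data; inactive = inhibition below that limit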
PP5 inh confirm – PP5 phosphatase inhibitors, confirmation, biochemical, fluorescence, human | 22% of 460 active | Purified PP5, fluorogenic phosphatase substrate | AID 2331, 2010 | shares compounds with PP5 primary | inhibition, % at 6.7 µM; in the data active = inhibition above about 9.5%
PP1 inh counter – PP1 phosphatase inhibitors, counter-screen for PP5 inhibitor project, biochemical, fluorescence, triplicate; inhibition, % at 6.7 µM; shares compounds with PP5 primary; 4% of 460 active; AID 2355, 2010; PP1 enzyme, fluorescent phosphatase substrate; in the data active = inhibition above about 16%
PP1 confirm – PP1 phosphatase inhibitors, confirmation, biochemical, fluorescence, OMFP substrate, triplicate; AID 2358, 2010; shares compounds with PP1 counter; purified PP1alpha; inhibition, % at 6.7 µM; 52% of 1,900 active;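 active = mean PP1 inhibition above a set limit taken from the earlier primary screen, cut at about 15% in these data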
PP5 counter – PP5 phosphatase inhibition by PP1 hits, confirmation, counter-screen for PP1 inhibitor project, biochemical, fluorescence, triplicate; shares compounds with PP1 counter; purified PP5c, OMFP fluorescence; inhibition, % at 6.7 µM; 4% of 1,900 active;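 active = mean PP5 inhibition over triplicate wells above about 9.5% taken from the earlier PP1 screen, limit read from the data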
Numbers stand for hits; n = inactive; x = not tested or not shown. Rows were chosen to be rich in hits. Some 2.1% of all compounds tested hit in one or more screens of this group.

SMILES	TDP2 absorb	GSTO1 counter	Apaf1 inhib	PP1 counter	PP5 primary	GSTO1 inh conf	others
O=S(=O)(c1ccc(OCC2CO2)cc1)c1ccc(OCC2CO2)cc1 (centres undefined)	n	92	n	n	n	90	GSTO1 recomb ABPP=n
Nc1nc2ncccc2cc1C(=O)NC1CC1	n	x	x	x	x	x
COC(=O)C1=C(C)N(Cc2cccc(C(F)(F)F)c2)C(=NCc2ccc3c(c2)OCO3)NC1c1cccc(Cl)c1 (centres undefined)	n	x	x	x	x	x
CCC(C(=O)Nc1ccccc1N1CCCC1)c1cccc(C)c1 (centres undefined)	n	x	x	x	x	x
Cc1ccc(NC(=O)CC(N)=S)cc1	n	56	n	n	n	n
COc1ccccc1C(=O)OCC(=O)Nc1ccccc1OC(F)F	n	n	n	n	n	x
O=S(=O)(O)c1cccc2c(N=Nc3ccc(O)c4ncccc34)cccc12	x	65.4	x	46.8	n	63.3	PP1 confirm=18.9;PP5 counter=n
CCOC(=O)c1sc(N2N=C(C)/C(=C\c3ccc(OCC(=O)OC)cc3)C2=O)nc1C	n	38.7	n	24.0	n	n	PP1 confirm=n;PP5 counter=n
CCCCCn1nnnc1C1(C)CCSCC(=O)N1Cc1ccco1 (centres undefined)	n	x	x	x	x	x
O=C(Nc1c(-c2ccc(F)cc2)nc2ncccn12)c1ccccc1	n	x	x	x	x	x
Cc1ccc(N2C(=O)CC(c3c[nH]c4ccccc34)C2=O)cc1 (centres undefined)	n	n	n	n	n	x
O=C(N/N=C/c1ccc(O)c(O)c1O)/C(=C/c1ccc([N+](=O)[O-])cc1)NC(=O)c1ccccc1	n	54.0	n	31.9	n	n	PP1 confirm=36.3;PP5 counter=n
Oc1cccc(/C=C/c2ccc3cccc(O)c3n2)c1	n	n	n	n	n	x
COc1ccc(-c2c(Cc3ccccc3)nc(NC(=O)c3ccccc3)n2Cc2ccc(OC)cc2OC)cc1	n	x	x	x	x	x
COC(=O)[C@]12C[C@H](CC(=O)NCC3CCCCC3)C(=O)N(CCC3=CCCCC3)C1=C[C@H](C(C)(C)C)O[C@@H]2C	n	x	x	x	x	x
NC(CO)C(=O)NNCc1ccc(O)c(O)c1O (centres undefined)	n	88	51	n	n	72
CN(C)c1ccc(N=Cc2ccco2)cc1	x	73.4	n	18.0	n	n	PP1 confirm=n;PP5 counter=n
CCN(C(=O)CN1CCN(c2nc(-c3ccccc3)cs2)CC1)c1ccccc1C	n	x	x	x	x	x
Cc1ccccc1OCC(=O)NNC(=O)C1CCN(c2ncnc3sc(C)c(C)c23)CC1	n	n	n	n	n	x
COc1cccc(N=Nc2ccc(O)c3ncccc23)c1	n	38.6	n	26.9	n	n	PP1 confirm=23.4;PP5 counter=n
O=C(CSc1nnc(-c2ccc(Cl)cc2)n1-c1ccccc1)Nc1ccc(Oc2ccccc2)cc1	n	x	x	x	x	x
O=C1c2ccccc2C(=O)C12OC2c1ccc(Cl)cc1 (centres undefined)	x	44.7	n	n	11.3	n	PP5 inh confirm=31.7;PP1 inh counter=n
O=C(O)C1=NN(c2ccccc2)C(=O)C1	n	48.2	n	28.7	n	n	PP1 confirm=n;PP5 counter=n
COc1cc2sc(-c3ccccc3OC)c(-c3ccc(OCCN4CCOCC4)cc3)c2cc1OC	x	x	n	x	x	x
CC1CC(=O)c2c(cc3c(-c4c(O)cc(O)c5c(O)c6c(cc45)OC(C)CC6=O)c(O)cc(O)c3c2O)O1 (centres undefined)	x	62.0	62.5	69.7	n	73.1	PP1 confirm=48.2;PP5 counter=n
SMILES	TDP2 absorb	GSTO1 counter	Apaf1 inhib	PP1 counter	PP5 primary	GSTO1 inh conf	others
COc1ccc2c(-c3ccc(OCCN4CCOCC4)cc3)c(-c3ccccc3OC)sc2c1	x	x	n	x	x	x
COC(=O)CCC(=O)OC1(C)C(=O)C2=CN(CCN3CCOCC3)C(c3ccc(OC)cc3)=CC2=C(Br)C1=O (centres undefined)	x	55.7	85.9	n	10.5	64.8	PP5 inh confirm=37.0;PP1 inh counter=n
CCOc1cccc(CNc2ccc(O)cc2)c1OCc1ccc(Cl)cc1	n	76	n	n	n	n
Cn1c2ccccc2c(=O)n2c(=O)c3ccccc3cc12	x	78.1	98.3	n	10.9	n	PP5 inh confirm=29.1;PP1 inh counter=n
Cc1cc(NC(=O)Cc2cccs2)no1	n	44.5	n	27.7	n	n	PP1 confirm=n;PP5 counter=n
CCOC(=O)c1c(NC(=O)CN2CCN(c3ccc(Cl)cc3)CC2)sc(C)c1C	n	n	n	n	n	x
c1ccc(OC2CCN(c3ncnc4sccc34)CC2)cc1	n	x	x	x	x	x
Oc1ccc(C2CNCc3sccc32)cc1O (centres undefined)	n	49	n	n	n	n
CCN(CCCNS(=O)(=O)c1ccc2c(c1)oc(=O)n2C)c1cccc(C)c1	n	38.2	n	n	n	36.2
COc1ccc(-c2cc(C(=O)N=Nc3c(O)[nH]c4ccccc34)[nH]n2)cc1	n	x	x	x	x	x
O=S(=O)(c1cc(O)ccc1O)c1cccc2c(S(=O)(=O)c3cc(O)ccc3O)cccc12	n	64	n	n	n	n
O=C1NC(c2ccccc2)(c2ccccc2)C(=O)N1CNc1ccccn1	n	x	x	x	x	x
C/C(CCCO)=N/Nc1ccc([N+](=O)[O-])cc1[N+](=O)[O-]	n	n	n	n	n	x
COc1ccc(-c2sc3ccc(OC)cc3c2-c2ccc(OCCN3CCOCC3)cc2)cc1	x	x	n	x	x	x
CN(C)C(=O)c1cnc(Cc2c[nH]c3ccccc23)c(I)c1	n	x	x	x	x	x

Screening data deposited in PubChem BioAssay by several laboratories.
